Entries after “also recorded” stand apart in the source; their conditions may differ. Read-outs that look alike come from different tables or passages of the source.
What was measured:
[1] = cited from earlier work
[2] = 10‐ and 30‐mg doses, early prototype formulations; ref Supplemental Data; cited from earlier work
[3] = system: OATP; conditions: cited from earlier work
[4] = system: uridine diphosphate glucuronosyltransferase (UGT)1A1, UGT1A9; conditions: forms glucuronic acid conjugates; minor contribution by UGT1A9; cited from earlier work
[5] = cited from earlier work; remark: listed apart in the source
[6] = system: HIV‐1; conditions: cited from earlier work
[7] = coadministered rifampin; cited from earlier work
[8] = single-dose oral 30 mg, fasted conditions, cited from earlier work
[9] = assay type: in vivo, human
Outline: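 Healthy adults aged 18–65 years (≥50 kg, BMI 18.5–31.0 kg/m2) were randomised 1:1 to a two-period crossover. Each received a single oral 30 mg tablet after ≥10 h fasting or within 30 min of a high-fat meal (~53% fat, ~870 calories), with a 14-day washout. Plasma was sampled predose to 168 h and assayed by protein precipitation plus LC-MS/MS (LLOQ 25 ng/mL, ULOQ 25,000 ng/mL). Parameters were noncompartmental. GLS mean ratios (90% CI) came from a mixed-effects model with treatment and period as fixed effects and participant as random.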

[10] = system: serum albumin; conditions: cited from earlier work
[11] = 30 mg with a moderate-fat meal; ref Supplemental Data; cited from earlier work
[12] = cited from earlier work; remark: listed apart in the source
[13] = Safety assessments in the phase 1 food-effect study; assay type: in vivo, human
[14] = cited from earlier work; remark: listed apart in the source
[15] = 30-mg single oral dose, high-fat meal, n = 21
[16] = Fasted State vs High‐Fat Meal, 30-mg single dose, n = 21
[17] = high-fat meal compared with fasting state, 30 mg oral

**Q.** For Cc1nnc(C(=O)NC(C)(C)c2nc(C(=O)NCc3ccc(F)cc3)c(O)c(=O)n2C)o1 [Raltegravir], which “increase in AUC from time 0 to 12 hours” value ([1]; raltegravir 400 mg twice daily with a high-fat meal) is on record?
**A.** The value was 2 fold.

**Q.** And the “increase in AUC from time 0 to last observation” value ([1]; raltegravir 1200 mg (2 × 600 mg) once daily, following a high-fat meal)?
**A.** The value was 1.9%.

**Q.** And the “decrease in AUC from time 0 to last observation” value ([1]; raltegravir 1200 mg (2 × 600 mg) once daily, following a low-fat meal)?
**A.** The value was 42%.

**Q.** Which results are given for C[C@H]1CO[C@@H]2Cn3cc(C(=O)NCc4ccc(F)cc4F)c(=O)c(O)c3C(=O)N12 [cabotegravir, Cabotegravir]?
**A.** effect of a moderate-fat meal (30% fat, ∼670 calories) on PK [2]: did not significantly affect; substrate for intestinal uptake transporters such as OATP [3]: not a substrate; metabolizing enzymes [4]: primarily metabolized by uridine diphosphate glucuronosyltransferase (UGT)1A1; Biopharmaceutics Drug Disposition Classification System class [5]: class 2; passive permeability [5]: high; in vitro protein‐adjusted 90% inhibitory concentration [6]: 166 ng/mL; effect of rifampin on cabotegravir exposures [7]: significantly reduced; AUC(0-inf) ([8]; read-out: AUC0‐∞): 146 µg·h/mL; median time to peak plasma concentration (tmax) [8]: 2 h; plasma apparent terminal‐phase half‐life (t1/2) [8]: approximately 38.5 hours; effect of high-fat meal on tmax and t1/2 ([9]; 30 mg oral, high-fat meal vs fasting): Neither tmax nor t1/2 was affected; CL/F, Mean (SD) ([9]; 30-mg single oral dose, fasted state, n = 21): 0.218 (0.0611) L/h; CL/F, Mean (SD) [9, 15]: 0.191 (0.0553) L/h; t1/2, Mean (SD) [9, 15]: 41.1 (6.57) h; peak concentration of the one participant excluded from PK analysis ([9]; 2 hours after dosing, fasting conditions, 30 mg oral): 0.0987 µg/mL; AUC0‐∞, GLS Mean Ratio (90% CI) [9, 16]: 1.14 (1.02‐1.28); C24, GLS Mean Ratio (90% CI) [9, 16]: 1.17 (1.04‐1.30); CL/F, GLS Mean Ratio (90% CI) [9, 16]: 0.875 (0.785‐0.977); Cmax, GLS Mean Ratio (90% CI) [9, 16]: 1.14 (1.03‐1.27); t1/2, GLS Mean Ratio (90% CI) [9, 16]: 0.997 (0.964‐1.03); quantifiable predose concentrations ([9]; crossover periods, 14-day washout): < 5 % of their respective Cmax values; decrease in CL/F ([9]; high-fat meal compared with after fasting, 30 mg oral): 13%; increase in maximal drug concentration [9, 17]: 14%; increase in plasma area under the concentration‐time curve [9, 17]: 14%; half-life ([9]; human, plasma, po, 30 mg): 41.1 h; binding to serum albumin [10]: highly bound; half‐life, geometric mean (95% confidence interval) [11]: 38.6 h; dose proportionality of trough concentration [12]: increase in proportional to dose; dose proportionality of AUC and Cmax ([12]; dose increased from 30 to 60 mg, ref Supplemental Data): less‐than‐dose‐proportional; treatment‐emergent laboratory abnormalities ([13]; grade 2 hypoglycemia, grade 3 increased direct bilirubin): 2 participants; electrocardiographic or vital sign abnormalities reported as AEs ([13]; single 30-mg oral doses): No clinically significant electrocardiographic or vital sign abnormalities; adverse events (grade 3/4, drug-related, serious, leading to discontinuation) ([13]; single 30-mg oral doses, fasted and fed, healthy adults): No grade 3/4 adverse events (AEs), drug‐related AEs, or AEs leading to discontinuation were reported; also recorded: no AEs or serious AEs that led to discontinuation of the study drug

**Q.** Which results are given for C[C@@H]1CCO[C@H]2Cn3cc(C(=O)NCc4ccc(F)cc4F)c(=O)c(O)c3C(=O)N12 [Dolutegravir]?
**A.** increase in plasma AUC0‐∞ ([14]; single-dose dolutegravir 50 mg with high-fat meal): 66%; increase in plasma AUC0‐∞ ([14]; single-dose dolutegravir 50 mg with low-fat meal): 33%; increase in plasma AUC0‐∞ ([14]; single-dose dolutegravir 50 mg with moderate-fat meal): 41%

Source: article PMC6585996 (Clinical Pharmacology in Drug Development, 2018)
